These results are taken from ChEMBL document CHEMBL5042476, “Structure-Based Design and Development of Chemical Probes Targeting Putative MOR-CCR5 Heterodimers to Inhibit Opioid Exacerbated HIV-1 Infectivity” (J Med Chem, 2021).

Data set [1] is described as follows: Cytotoxicity against human GHOST CCR5 cells assessed as reduction in cell viability measured after 6 days by XTT assay. In kind it is toxicity, cell-based. Conditions: time 6 day, read-out: TC50. The method in brief:
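GHOST CCR5 cells treated in triplicate at the same 6 concentrations without virus, 6 days at 37 °C. XTT/PMS added for 4 h at 37 °C and absorbance read at 450 nm (650 nm reference).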

For data set [2], the target named is T1, C-C chemokine receptor type 5 (Homo sapiens, UniProt P51681). Put plainly: Agonist activity at CCR5 (unknown origin) expressed in HOS cells co-expressing Gqi-5 assessed as stimulation of Ca2+ mobilization by calcium mobilization assay. In kind it is functional, cell-based. Put shortly:
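HOS-CCR5 cells transiently transfected with Gqi5, used 48 h later. Fluo4-AM loaded 45 min, compounds added, plate read 120 s at ex494/em516. Agonist arm: compound response recorded against CCL5 under the same conditions.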
Target sequence in this assay (P51681 whole entry, looked up): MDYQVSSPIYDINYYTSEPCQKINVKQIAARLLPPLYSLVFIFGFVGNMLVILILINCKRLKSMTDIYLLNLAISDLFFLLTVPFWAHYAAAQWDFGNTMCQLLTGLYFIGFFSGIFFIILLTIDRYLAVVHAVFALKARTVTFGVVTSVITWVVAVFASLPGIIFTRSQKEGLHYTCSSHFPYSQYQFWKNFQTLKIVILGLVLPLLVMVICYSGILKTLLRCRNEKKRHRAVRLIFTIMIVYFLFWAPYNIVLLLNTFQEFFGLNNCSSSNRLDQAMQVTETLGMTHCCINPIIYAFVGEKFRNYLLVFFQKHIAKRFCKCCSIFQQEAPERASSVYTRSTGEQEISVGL

Data set [3] addresses C-C chemokine receptor type 5 (Macaca mulatta, UniProt P61813). The data set can be described thus: Displacement of […] from recombinant rhesus macaque CCR5 expressed in Chem-1 cells by competitive radioligand binding assay. The class given is cell-based. The method in brief: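 Rhesus CCR5 Chem-1 membranes (3 μg) in HEPES buffer pH 7.4 with 0.2% BSA, 0.10 nM [125I]MIP-1α and six concentrations from 0.1 nM to 10 μM, 90 min at 25 °C. Nonspecific binding with 0.1 μM MIP-1β; filters counted. Ki by Cheng–Prusoff (KD 0.31 nM, historical value).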
In general terms: Displacement assays read how much labelled ligand stays bound in the presence of the test substance.

Data set [4] has as its target T2, Mu-type opioid receptor (Mus musculus, UniProt P42866). Put plainly: Antagonist activity at mouse MOR expressed in CHO cells assessed as inhibition of DAMGO-induced calcium mobilization preincubated for 60 mins measured after 15 mins by calcium mobilization assay. In kind it is functional, cell-based. Put shortly:
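mMOR-CHO cells transfected with Gα for 4 h, plated and cultured 24 h. Triplicates; IC50 by nonlinear regression.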
On the technique in general: Calcium flux is commonly read through the fluorescence of an indicator in the cells.

The target of data set [5] is Mu-type opioid receptor (Mus musculus) (UniProt P42866). Put plainly: Agonist activity at mouse MOR expressed in CHO cell membranes assessed as stimulation of [35S]-GTPgammaS binding measured after 1 hr by scintillation counting analysis relative to DAMGO. Conditions: Cell membrane. In kind it is functional.
Mu-type opioid receptor (Mus musculus), sequence (P42866 whole entry): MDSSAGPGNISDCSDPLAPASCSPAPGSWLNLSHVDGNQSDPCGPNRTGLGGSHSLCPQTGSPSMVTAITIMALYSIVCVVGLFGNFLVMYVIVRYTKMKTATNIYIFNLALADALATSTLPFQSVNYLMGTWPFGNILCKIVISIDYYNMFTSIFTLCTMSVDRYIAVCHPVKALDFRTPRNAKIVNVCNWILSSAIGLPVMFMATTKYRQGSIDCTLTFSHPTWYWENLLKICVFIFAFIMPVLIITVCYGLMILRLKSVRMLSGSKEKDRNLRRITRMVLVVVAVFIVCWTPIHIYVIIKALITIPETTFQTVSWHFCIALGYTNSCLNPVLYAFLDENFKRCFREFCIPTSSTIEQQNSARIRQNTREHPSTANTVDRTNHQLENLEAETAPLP
Data set [6] concerns the target T2, Mu-type opioid receptor. The data set can be described thus: Displacement of [3H]-naloxone from mouse MOR expressed in CHO cells incubated for 1.5 hrs by competitive radioligand binding assay. The class given is cell-based. The method in brief: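 Mouse MOR CHO membranes (30 μg) with [3H]naloxone and test compound in TME buffer (50 mM Tris, 3 mM MgCl2, 0.2 mM EGTA, pH 7.4), 1.5 h at 30 °C, then filtered. IC50 converted to Ki by Cheng–Prusoff.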

Data set [7] deals with T1, C-C chemokine receptor type 5. Put plainly: Antagonist activity at CCR5 (unknown origin) expressed in HOS cells co-expressing Gqi-5 assessed as inhibition CCL5-stimulated Ca2+ mobilization by calcium mobilization assay. In kind it is functional, cell-based. Put shortly:
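HOS-CCR5 cells transfected with Gqi5, used 48 h post-transfection and loaded with Fluo4-AM for 45 min. Compound preincubated 15 min, then CCL5 (20 μL of 200 nM) added after 16 s of reading.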
Target sequence in this assay (P51681 whole entry): as the sequence (P51681 whole entry, looked up) above

For data set [8] the target is unchanged. The data set can be described thus: Inhibition of CCR5-mediated Luc-expressing HIV1 BaL Env-pseudotype virus infection in PHA-stimulated CCR5 expressing leukocytes containing human PBMC assessed as inhibition of viral entry by measuring luminescence at 100 nM pretreated for 1 hr before infection measured after 2 days of infection. The class given is cell-based. The method in brief:
(§1)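 Compound 100 nM added 1 h before infection with BaL Env-pseudotyped luciferase virus (50 pg p24/10^6 cells) in 24-well plates. Lysate luciferase measured; RLU normalized to infected untreated cells.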
Target sequence in this assay (P51681 whole entry, looked up): as above

Data set [9] in a line: Therapeutic index, ratio of TC50 for human GHOST CCR5 cells to EC50 for inhibition of CCR5-mediated HIV-1 Bal entry in human GHOST CCR5 cells. Conditions: read-out: TI. The class given is toxicity, cell-based. The method in brief: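 GHOST-CCR5 cells plated at 1×10^4/well, cultured 24 h, then compounds at 6 concentrations (0.001–100 μM) in triplicate. Efficacy plates got HIV-1 BaL at a predetermined titer; 6 days at 37 °C. Supernatant RT activity measured by tritiated TTP incorporation on poly rA/oligo dT gives EC50. […] TI = TC50/EC50.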

In data set [10] the target is T2, Mu-type opioid receptor. The data set can be described thus: Agonist activity at mouse MOR expressed in CHO cells coexpressing Gqi5 assessed as inhibition of DAMGO-induced calcium mobilization preincubated for 60 mins measured after 15 mins by calcium mobilization assay. In kind it is functional, cell-based. The method in brief:
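CHO cells stably expressing mouse MOR, transfected with Gαq15 for 4 h, plated 10,000 cells/well and cultured 24 h. […] Calcium fluorescence read ex494/em516. Triplicate per concentration; IC50 by nonlinear regression.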

For data set [11], the target named is T1, C-C chemokine receptor type 5. The data set can be described thus: Inhibition of CCR5-mediated Luc-expressing HIV1 BaL Env-pseudotype virus infection in CCR5 expressing leukocytes containing human PBMC assessed as inhibition of viral entry by measuring luminescence pretreated for 1 hr before infection measured after 2 days of infection. Conditions: filed as antagonist. The class given is cell-based. The method in brief:
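[…] donor PBMCs, 2×10^5/well, in RPMI with 20 U/mL IL-2. Compound added 1 h before infection with BaL Env-pseudotyped luciferase virus (1.5 ng p24/well) and kept in culture. Luminescence read after 2 days.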
Target sequence in this assay (P51681 whole entry, looked up): as above

Data set [12] shares this target. Put plainly: Inhibition of CCR5-mediated Luc-expressing HIV1 BaL Env-pseudotype virus infection in PHA-stimulated CCR5 expressing leukocytes containing human PBMC assessed as inhibition of viral entry in presence of 10 nM morphine by measuring luminescence at 100 nM pretreated for 1 hr before infection measured after 2 days of infection. Conditions: filed as antagonist. In kind it is cell-based. Put shortly:
as §1
Target sequence in this assay (P51681 whole entry, looked up): as above

Data set [13] has the same target. The data set can be described thus: Inhibition of CCR5-mediated Luc-expressing HIV1 BaL Env-pseudotype virus infection in PHA-stimulated CCR5 expressing leukocytes containing human PBMC assessed as inhibition of viral entry in presence of 10 nM […] by measuring luminescence at 100 nM pretreated for 1 hr before infection measured after 2 days of infection. In kind it is cell-based. Conditions: filed as antagonist. The method in brief: as §1
Target sequence in this assay (P51681 whole entry, looked up): as above

Each structure is given as a SMILES string. Calls of active or inactive are those of the source. No cut-off for these calls is given here.

T2 sequence (P42866 whole entry): as the sequence (P42866 whole entry) above

In the case of `Cc1nnc(C(C)C)n1[C@@H]1C[C@H]2CC[C@@H](C1)N2CC[C@H](NC(=O)C1CCC(F)(F)CC1)c1ccccc1`, in data set [1], the CC50 at 144 h is over 500 nM.
The Ki is a dissociation constant, usually derived from enzyme kinetics or from competition with a known ligand. As to `CNC(=O)COCC(=O)NCCCCCCCNC(=O)COCC(=O)NCCc1nnc(C(C)C)n1[C@@H]1C[C@H]2CC[C@@H](C1)N2CC[C@H](NC(=O)C1CCC(F)(F)CC1)c1ccccc1`, the result in data set [2] was inactive. Besides, in [3], the Ki amounted to 41 nM.
For orientation: IC50 means the concentration that inhibits the measured activity by half. Broadly, the Emax is the greatest response seen or fitted, relative to the assay's reference. `CC(C)c1nnc(CCNC(=O)COCC(=O)NCCCCCNC(=O)COCC(=O)N[C@@H]2CC[C@@]3(O)[C@H]4Cc5ccc(O)c6c5[C@@]3(CCN4CC3CC3)[C@H]2O6)n1C1C[C@H]2CC[C@@H](C1)N2CC[C@H](NC(=O)C1CCC(F)(F)CC1)c1ccccc1` (some centres not stated): the IC50 came out at 1100 nM at Mu-type opioid receptor [4] and 1260 nM in data set [7]. For the same molecule, in data set [5], the maximum response (Emax) came to 19.4%. In addition, the Ki on Mu-type opioid receptor [6] was 4.23 nM.
For the molecule `CC(C)c1nnc(CCNC(=O)COCC(=O)NCCCCCCCCCNC(=O)COCC(=O)N[C@@H]2CC[C@@]3(O)[C@H]4Cc5ccc(O)c6c5[C@@]3(CCN4CC3CC3)[C@H]2O6)n1C1C[C@H]2CC[C@@H](C1)N2CC[C@H](NC(=O)C1CCC(F)(F)CC1)c1ccccc1` (some centres not stated), the concentration for half-maximal inhibition (IC50) on Mu-type opioid receptor [4] was determined as 74.4 nM; in data set [7], 965 nM. In data set [5], the Emax was 4.27%. Besides, on Mu-type opioid receptor [6], the Ki turned out to be 11.2 nM.
For the molecule `Cc1nnc(C(C)C)n1C1C[C@H]2CC[C@@H](C1)N2CC[C@H](NC(=O)C1CCC(F)(F)CC1)c1ccc(NC(=O)COCC(=O)NCCCCCCCNC(=O)COCC(=O)N[C@@H]2CC[C@@]3(O)[C@H]4Cc5ccc(O)c6c5[C@@]3(CCN4CC3CC3)[C@H]2O6)cc1` (some centres not stated), the CC50 at 144 h in [1] was over 100000 nM. Also, the values for the IC50 (at Mu-type opioid receptor [4]; in data set [7]) were 40 nM and 126 nM, respectively. Also, in data set [5], the maximal response (Emax) worked out at 11.7%. In addition, affinity at Mu-type opioid receptor [6] was put at a Ki of 51.8 nM.
A word on the inhibition: it is the percentage by which the read-out fell short of the control. The term EC50 denotes the concentration at which the effect is half-maximal. As to `CC(C)c1nnc(CCNC(=O)COCC(=O)NCCCCCCCNC(=O)COCC(=O)N[C@@H]2CC[C@@]3(O)[C@H]4Cc5ccc(O)c6c5[C@@]3(CCN4CC3CC3)[C@H]2O6)n1C1C[C@H]2CC[C@@H](C1)N2CC[C@H](NC(=O)C1CCC(F)(F)CC1)c1ccccc1` (some centres not stated), the CC50 at 144 h in data set [1] was over 100000 nM. Also, the inhibition in data set [8] was 22%; in data set [11], “Dose-Dependent Effect”; in data set [12], 55%; in data set [13] it was 69%. In addition, the IC50 was 50 nM at Mu-type opioid receptor [4] and 57.5 nM in [7]. In data set [2], the result was inactive. In addition, the selectivity ratio in [9] was over 1080. For the same molecule, on Mu-type opioid receptor [10], the EC50 was 36.3 nM. The same molecule returned a Ki at Mu-type opioid receptor [6] of 6.05 nM.
